Results as given in ChEMBL document CHEMBL1133678, “Synthesis of new indeno[1,2-c]isoquinolines: cytotoxic non-camptothecin topoisomerase I inhibitors” (2000).

Legend:
[1] = test system: HOP-62; assay: Antiproliferative activity was determined for 50% growth inhibition against human lung HOP-62 cell line; type: functional; conditions: Homo sapiens, HOP-62
Procedure, shortened: (§1)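 Human cancer cell lines from the roughly 55-line panel. GI50 is the concentration giving 50% growth inhibition. The test range was 10^-4 to 10^-8 M. Values outside the range were set to the minimum (10^-8 M) or the maximum (10^-4 M).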

[2] = test system: HCT-116; assay: Antiproliferative activity was determined for 50% growth inhibition against human colon HCT116 cell line; type: functional; conditions: Homo sapiens, HCT-116; procedure, shortened: as §1
[3] = test system: SN12C; assay: Antiproliferative activity was determined for 50% growth inhibition against human renal SN12C cell line; type: functional; conditions: Homo sapiens, SN12C; procedure, shortened: as §1
[4] = test system: MDA-MB-435; assay: Antiproliferative activity was determined for 50% growth inhibition against human breast MDA-MB-435 cell line; type: functional; conditions: Homo sapiens, MDA-MB-435; procedure, shortened: as §1
[5] = test system: SF-539; assay: Antiproliferative activity was determined for 50% growth inhibition against human CNS SF-539 cell line; type: functional; procedure, shortened: as §1
[6] = test system: Panel (Carcinoma cell lines); assay: Mean graph midpoint for growth inhibition of all human cancer cell lines; type: functional; parameters: unit: µM
Procedure, shortened: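 Mean graph midpoint across all cell lines successfully tested in the roughly 55-line human cancer panel. Each line's GI50 is the 50% growth-inhibition concentration, tested over 10^-4 to 10^-8 M. Out-of-range values were set to 10^-8 M or 10^-4 M before averaging.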

[7] = test system: DU-145; assay: Antiproliferative activity was determined for 50% growth inhibition against human Prostate c; type: functional; conditions: DU-145, Prostate gland; procedure, shortened: as §1
[8] = test system: OVCAR-3; assay: Antiproliferative activity was determined for 50% growth inhibition against human ovarian OVCAR-3 cell line; type: functional; procedure, shortened: as §1
[9] = test system: UACC-62; assay: Antiproliferative activity was determined for 50% growth inhibition against human melanoma UACC-62 cell line; type: functional; conditions: Homo sapiens, UACC-62; procedure, shortened: as §1
[10] = test system: DU-145; assay: Antiproliferative activity was determined for 50% growth inhibition against human Prostate DU-145 cell line; type: functional; conditions: Homo sapiens, DU-145; procedure, shortened: as §1
[11] = molecular target: T1, DNA topoisomerase 1 (Homo sapiens) (UniProt P11387); assay: Inhibitory activity of compound against human recombinant DNA topoisomerase I mediated DNA cleavage; Weak activity
T1 sequence (whole entry): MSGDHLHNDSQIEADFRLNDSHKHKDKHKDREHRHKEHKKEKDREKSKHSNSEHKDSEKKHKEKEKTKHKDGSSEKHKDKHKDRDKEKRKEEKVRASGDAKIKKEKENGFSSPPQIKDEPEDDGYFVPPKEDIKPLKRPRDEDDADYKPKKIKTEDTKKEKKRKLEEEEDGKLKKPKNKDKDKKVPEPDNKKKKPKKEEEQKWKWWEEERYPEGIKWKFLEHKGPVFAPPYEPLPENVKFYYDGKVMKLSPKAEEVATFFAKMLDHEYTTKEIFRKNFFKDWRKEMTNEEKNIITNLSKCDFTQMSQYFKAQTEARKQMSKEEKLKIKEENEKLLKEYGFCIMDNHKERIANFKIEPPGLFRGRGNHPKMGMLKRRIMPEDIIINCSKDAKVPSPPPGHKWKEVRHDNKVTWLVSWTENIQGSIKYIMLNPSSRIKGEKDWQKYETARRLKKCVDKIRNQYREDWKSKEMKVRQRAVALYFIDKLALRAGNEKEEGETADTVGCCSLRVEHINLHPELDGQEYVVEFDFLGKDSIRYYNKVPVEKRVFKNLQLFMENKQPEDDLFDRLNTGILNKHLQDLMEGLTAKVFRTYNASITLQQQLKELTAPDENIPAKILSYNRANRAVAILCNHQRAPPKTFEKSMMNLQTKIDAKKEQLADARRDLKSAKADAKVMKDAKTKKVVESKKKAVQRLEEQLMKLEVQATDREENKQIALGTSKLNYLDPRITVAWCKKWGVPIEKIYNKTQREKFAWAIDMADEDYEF

GI50 [2]	GI50 [4]	GI50 [7]	GI50 [8]	GI50 [10]	Activity [11]	GI50 ([8]; Homo sapiens, OVCAR-3)	SMILES	GI50 [1]	GI50 [3]	GI50 [5]	MGM [6]	GI50 [9]	GI50 ([5]; Homo sapiens, SF-539)
100 nM	790 nM	< 10 nM	350 nM				COc1cc2c3c(n(CCCNCCO)c(=O)c2cc1OC)-c1cc2c(cc1C3=O)OCO2.Cl	20 nM	< 10 nM	40 nM	0.11	30 nM	
3860 nM	3700 nM			3500 nM	Weak activity	5870 nM	O=C1c2ccccc2-c2c1c1ccccc1c(=O)n2CCCl	3810 nM	4390 nM		4.37	8080 nM	2480 nM
